By MIC is commonly meant the least concentration at which growth counts as inhibited. Higher therefore signals a need for much substance.

Values after ≈ are worked out from the molar mass of the structure shown.

The test system of the first assay is Radical scavenging activity. Kind of assay: Antioxidant activity assessed as DPPH free radical scavenging activity at 50 ug by spectrophotometer. Format: functional. The essentials:
(§1)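 DPPH radical scavenging measured spectrophotometrically by Blois's method at 50, 500 and 1000 µg. Absorbance read at 517 nm. Percent scavenging is the absorbance decrease at 517 nm relative to the absorbance of DPPH solution without test compound. L-ascorbic acid as standard.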
For the compound `COC(=O)[C@]12Cc3c([nH]c4ccccc34)[C@@H](c3ccccc3)N1[C@@H]1c3c(ccc4ccccc34)OC[C@@H]1C2`, the Activity was determined as 17%.

Consider `COC(=O)[C@]12Cc3c([nH]c4ccccc34)[C@@H](c3cccc([N+](=O)[O-])c3)N1[C@@H]1c3ccccc3OC[C@@H]1C2`, for which the Activity worked out at 18%.

The test system of the next assay is Bacillus subtilis. Kind of assay: Antimicrobial activity against Bacillus subtilis at 25 ug/ml by agar diffusion assay. Format: functional. The essentials: (§2)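 Agar diffusion assay in duplicate against the human bacterial pathogens; tetracycline as reference control.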
In general terms: In agar diffusion tests the substance spreads into inoculated agar from a disc or well.
`COC(=O)[C@]12Cc3c([nH]c4ccccc34)[C@@H](c3ccccc3)N1[C@@H]1c3c(ccc4ccccc34)OC[C@@H]1C2` came in with an inhibition zone (IZ) of 9 mm.

In turn, `COC(=O)[C@]12Cc3c([nH]c4ccccc34)[C@@H](c3cccc([N+](=O)[O-])c3)N1[C@@H]1c3ccccc3OC[C@@H]1C2` registered an inhibition zone (IZ) of 14 mm.

The subject of a further assay is Bacillus subtilis. Nature of the assay: Antimicrobial activity against Bacillus subtilis at 50 ug/ml by agar diffusion assay. Format: functional. The essentials:
as §2
In turn, `COC(=O)[C@]12Cc3c([nH]c4ccccc34)[C@@H](c3ccccc3)N1[C@@H]1c3c(ccc4ccccc34)OC[C@@H]1C2` came in with an inhibition zone (IZ) of 12 mm.

In turn, `COC(=O)[C@]12Cc3c([nH]c4ccccc34)[C@@H](c3cccc([N+](=O)[O-])c3)N1[C@@H]1c3ccccc3OC[C@@H]1C2` gave an inhibition zone (IZ) of 21 mm.

The subject of the next assay is Bacillus subtilis. Nature of the assay: Antimicrobial activity against Bacillus subtilis at 75 ug/ml by agar diffusion assay. Format: functional. The essentials:
as §2
Compound `COC(=O)[C@]12Cc3c([nH]c4ccccc34)[C@@H](c3ccccc3)N1[C@@H]1c3c(ccc4ccccc34)OC[C@@H]1C2` returned an inhibition zone (IZ) of 20 mm.

In the case of `COC(=O)[C@]12Cc3c([nH]c4ccccc34)[C@@H](c3cccc([N+](=O)[O-])c3)N1[C@@H]1c3ccccc3OC[C@@H]1C2`, the inhibition zone (IZ) was 28 mm.

The test system of a further assay is Bacillus subtilis. Nature of the assay: Antimicrobial activity against Bacillus subtilis at 100 ug/ml by agar diffusion assay. Format: functional. The method, boiled down: as §2
`COC(=O)[C@]12Cc3c([nH]c4ccccc34)[C@@H](c3ccccc3)N1[C@@H]1c3c(ccc4ccccc34)OC[C@@H]1C2` came in with an inhibition zone (IZ) of 24 mm.

Consider `COC(=O)[C@]12Cc3c([nH]c4ccccc34)[C@@H](c3cccc([N+](=O)[O-])c3)N1[C@@H]1c3ccccc3OC[C@@H]1C2`, for which the inhibition zone (IZ) was 40 mm.

The test system of another assay is Staphylococcus aureus. Kind of assay: Antimicrobial activity against Staphylococcus aureus at 25 ug/ml by agar diffusion assay. Format: functional. The essentials:
as §2
In the case of `COC(=O)[C@]12Cc3c([nH]c4ccccc34)[C@@H](c3ccccc3)N1[C@@H]1c3c(ccc4ccccc34)OC[C@@H]1C2`, the inhibition zone (IZ) was determined as 9 mm.

`COC(=O)[C@]12Cc3c([nH]c4ccccc34)[C@@H](c3cccc([N+](=O)[O-])c3)N1[C@@H]1c3ccccc3OC[C@@H]1C2` gave an inhibition zone (IZ) of 20 mm.

In another assay the test system is Staphylococcus aureus. Kind of assay: Antimicrobial activity against Staphylococcus aureus at 50 ug/ml by agar diffusion assay. Format: functional. The essentials:
as §2
Take `COC(=O)[C@]12Cc3c([nH]c4ccccc34)[C@@H](c3ccccc3)N1[C@@H]1c3c(ccc4ccccc34)OC[C@@H]1C2`: the inhibition zone (IZ) stood at 13 mm.

With `COC(=O)[C@]12Cc3c([nH]c4ccccc34)[C@@H](c3cccc([N+](=O)[O-])c3)N1[C@@H]1c3ccccc3OC[C@@H]1C2`, the inhibition zone (IZ) turned out to be 22 mm.

Another assay relates to Staphylococcus aureus. Nature of the assay: Antimicrobial activity against Staphylococcus aureus at 75 ug/ml by agar diffusion assay. Format: functional. The essentials: as §2
`COC(=O)[C@]12Cc3c([nH]c4ccccc34)[C@@H](c3ccccc3)N1[C@@H]1c3c(ccc4ccccc34)OC[C@@H]1C2` displayed an inhibition zone (IZ) of 18 mm.

As to `COC(=O)[C@]12Cc3c([nH]c4ccccc34)[C@@H](c3cccc([N+](=O)[O-])c3)N1[C@@H]1c3ccccc3OC[C@@H]1C2`, the inhibition zone (IZ) was determined as 24 mm.

The test system of a further assay is Staphylococcus aureus. Nature of the assay: Antimicrobial activity against Staphylococcus aureus at 100 ug/ml by agar diffusion assay. Format: functional. The method, boiled down: as §2
In turn, `COC(=O)[C@]12Cc3c([nH]c4ccccc34)[C@@H](c3ccccc3)N1[C@@H]1c3c(ccc4ccccc34)OC[C@@H]1C2` returned an inhibition zone (IZ) of 26 mm.

`COC(=O)[C@]12Cc3c([nH]c4ccccc34)[C@@H](c3cccc([N+](=O)[O-])c3)N1[C@@H]1c3ccccc3OC[C@@H]1C2` registered an inhibition zone (IZ) of 36 mm.

For another assay, the system named is Pseudomonas aeruginosa. Kind of assay: Antimicrobial activity against Pseudomonas aeruginosa at 25 ug/ml by agar diffusion assay. Format: functional. The method, boiled down: as §2
Regarding `COC(=O)[C@]12Cc3c([nH]c4ccccc34)[C@@H](c3ccccc3)N1[C@@H]1c3c(ccc4ccccc34)OC[C@@H]1C2`, the inhibition zone (IZ) was determined as 9 mm.

For `COC(=O)[C@]12Cc3c([nH]c4ccccc34)[C@@H](c3cccc([N+](=O)[O-])c3)N1[C@@H]1c3ccccc3OC[C@@H]1C2`, the inhibition zone (IZ) is 17 mm.

Another assay has as its system Pseudomonas aeruginosa. Kind of assay: Antimicrobial activity against Pseudomonas aeruginosa at 50 ug/ml by agar diffusion assay. Format: functional. The method, boiled down: as §2
`COC(=O)[C@]12Cc3c([nH]c4ccccc34)[C@@H](c3ccccc3)N1[C@@H]1c3c(ccc4ccccc34)OC[C@@H]1C2` showed an inhibition zone (IZ) of 13 mm.

For the compound `COC(=O)[C@]12Cc3c([nH]c4ccccc34)[C@@H](c3cccc([N+](=O)[O-])c3)N1[C@@H]1c3ccccc3OC[C@@H]1C2`, the inhibition zone (IZ) amounted to 24 mm.

For another assay, the system named is Pseudomonas aeruginosa. Kind of assay: Antimicrobial activity against Pseudomonas aeruginosa at 75 ug/ml by agar diffusion assay. Format: functional. The method, boiled down: as §2
For the compound `COC(=O)[C@]12Cc3c([nH]c4ccccc34)[C@@H](c3ccccc3)N1[C@@H]1c3c(ccc4ccccc34)OC[C@@H]1C2`, the inhibition zone (IZ) was determined as 18 mm.

On to `COC(=O)[C@]12Cc3c([nH]c4ccccc34)[C@@H](c3cccc([N+](=O)[O-])c3)N1[C@@H]1c3ccccc3OC[C@@H]1C2`, for which the inhibition zone (IZ) amounted to 26 mm.

For another assay, the system named is Pseudomonas aeruginosa. Nature of the assay: Antimicrobial activity against Pseudomonas aeruginosa at 100 ug/ml by agar diffusion assay. Format: functional. The method, boiled down:
as §2
With `COC(=O)[C@]12Cc3c([nH]c4ccccc34)[C@@H](c3ccccc3)N1[C@@H]1c3c(ccc4ccccc34)OC[C@@H]1C2`, the inhibition zone (IZ) is 25 mm.

Turning to `COC(=O)[C@]12Cc3c([nH]c4ccccc34)[C@@H](c3cccc([N+](=O)[O-])c3)N1[C@@H]1c3ccccc3OC[C@@H]1C2`, the inhibition zone (IZ) was 40 mm.

The next assay concerns Klebsiella pneumoniae. Kind of assay: Antimicrobial activity against Klebsiella pneumoniae at 25 ug/ml by agar diffusion assay. Format: functional. The essentials: as §2
Take `COC(=O)[C@]12Cc3c([nH]c4ccccc34)[C@@H](c3ccccc3)N1[C@@H]1c3c(ccc4ccccc34)OC[C@@H]1C2`: the inhibition zone (IZ) was 10 mm.

Compound `COC(=O)[C@]12Cc3c([nH]c4ccccc34)[C@@H](c3cccc([N+](=O)[O-])c3)N1[C@@H]1c3ccccc3OC[C@@H]1C2` displayed an inhibition zone (IZ) of 15 mm.

The test system of another assay is Klebsiella pneumoniae. Nature of the assay: Antimicrobial activity against Klebsiella pneumoniae at 50 ug/ml by agar diffusion assay. Format: functional. The essentials:
as §2
`COC(=O)[C@]12Cc3c([nH]c4ccccc34)[C@@H](c3ccccc3)N1[C@@H]1c3c(ccc4ccccc34)OC[C@@H]1C2` yielded an inhibition zone (IZ) of 12 mm.

The compound `COC(=O)[C@]12Cc3c([nH]c4ccccc34)[C@@H](c3cccc([N+](=O)[O-])c3)N1[C@@H]1c3ccccc3OC[C@@H]1C2` had an inhibition zone (IZ) of 20 mm.

The test system of the next assay is Klebsiella pneumoniae. Kind of assay: Antimicrobial activity against Klebsiella pneumoniae at 75 ug/ml by agar diffusion assay. Format: functional. The essentials:
as §2
The compound `COC(=O)[C@]12Cc3c([nH]c4ccccc34)[C@@H](c3ccccc3)N1[C@@H]1c3c(ccc4ccccc34)OC[C@@H]1C2` came in with an inhibition zone (IZ) of 17 mm.

As to `COC(=O)[C@]12Cc3c([nH]c4ccccc34)[C@@H](c3cccc([N+](=O)[O-])c3)N1[C@@H]1c3ccccc3OC[C@@H]1C2`, the inhibition zone (IZ) was 25 mm.

The next assay deals with Klebsiella pneumoniae. Nature of the assay: Antimicrobial activity against Klebsiella pneumoniae at 100 ug/ml by agar diffusion assay. Format: functional. The essentials: as §2
The compound `COC(=O)[C@]12Cc3c([nH]c4ccccc34)[C@@H](c3ccccc3)N1[C@@H]1c3c(ccc4ccccc34)OC[C@@H]1C2` had an inhibition zone (IZ) of 24 mm.

The compound `COC(=O)[C@]12Cc3c([nH]c4ccccc34)[C@@H](c3cccc([N+](=O)[O-])c3)N1[C@@H]1c3ccccc3OC[C@@H]1C2` came in with an inhibition zone (IZ) of 36 mm.

For a further assay, the system named is Fusarium oxysporum. Kind of assay: Antifungal activity against Fusarium oxysporum. Format: functional. The essentials: (§3)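 Agar diffusion assay in duplicate against the plant fungal pathogens; read-out as minimum inhibitory concentration (MIC); carbendazim as reference control.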
Consider `COC(=O)[C@]12Cc3c([nH]c4ccccc34)[C@@H](c3ccccc3)N1[C@@H]1c3c(ccc4ccccc34)OC[C@@H]1C2`, for which inhibition of growth (MIC) required 30 µg/mL (≈ 59.9 µM).

Compound `COC(=O)[C@]12Cc3c([nH]c4ccccc34)[C@@H](c3cccc([N+](=O)[O-])c3)N1[C@@H]1c3ccccc3OC[C@@H]1C2` displayed a minimal inhibitory concentration (MIC) of 90 µg/mL (≈ 182 µM).

The subject of a further assay is Macrophomina phaseolina. Nature of the assay: Antifungal activity against Macrophomina phaseolina. Format: functional. The essentials: as §3
On to `COC(=O)[C@]12Cc3c([nH]c4ccccc34)[C@@H](c3ccccc3)N1[C@@H]1c3c(ccc4ccccc34)OC[C@@H]1C2`, for which inhibition of growth (MIC) required 85 µg/mL (≈ 170 µM).

The compound `COC(=O)[C@]12Cc3c([nH]c4ccccc34)[C@@H](c3cccc([N+](=O)[O-])c3)N1[C@@H]1c3ccccc3OC[C@@H]1C2` displayed an MIC of 25 µg/mL (≈ 50.5 µM). Against the preceding compound, the MIC is about 3.4-fold lower.

The next assay has as its system Radical scavenging activity. Kind of assay: Antioxidant activity assessed as DPPH free radical scavenging activity at 500 ug by spectrophotometer. Format: functional. The method, boiled down:
as §1
In general terms: Loss of DPPH colour is used to gauge radical scavenging.
`COC(=O)[C@]12Cc3c([nH]c4ccccc34)[C@@H](c3ccccc3)N1[C@@H]1c3c(ccc4ccccc34)OC[C@@H]1C2`: the Activity was determined as 33%.

As to `COC(=O)[C@]12Cc3c([nH]c4ccccc34)[C@@H](c3cccc([N+](=O)[O-])c3)N1[C@@H]1c3ccccc3OC[C@@H]1C2`, the Activity is 42%.

In the next assay the test system is Radical scavenging activity. Nature of the assay: Antioxidant activity assessed as DPPH free radical scavenging activity at 1000 ug by spectrophotometer. Format: functional. The essentials: as §1
As to `COC(=O)[C@]12Cc3c([nH]c4ccccc34)[C@@H](c3ccccc3)N1[C@@H]1c3c(ccc4ccccc34)OC[C@@H]1C2`, the Activity is 69%.

For the compound `COC(=O)[C@]12Cc3c([nH]c4ccccc34)[C@@H](c3cccc([N+](=O)[O-])c3)N1[C@@H]1c3ccccc3OC[C@@H]1C2`, the Activity came out at 70%.

The values above are taken from ChEMBL document CHEMBL1944603, “An efficient synthesis of highly functionalized novel chromeno[4,3-b]pyrroles and indolizino[6,7-b]indoles as potent antimicrobial and antioxidant agents” (2012).
